Screening data (PubChem)
Wee1 stabilizer: Wee1 degradation inhibitors, primary screen, cell-based, HeLa, Wee1K328M-luciferase, luminescence; Wee1-like protein kinase (Homo sapiens), P30291; HeLa Luc-Wee1K328M stability; 100% = proteasome inhibitor MG132 effect; reporter increase, % at 5 µM; actives 1.2% (n = 220,000); AID 1321, 2008;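 active means activation above the mean of all tested compounds plus 3 SD, set per screening run, cut at about 8.8% in these data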;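 further: cells exposed to compound for 20 h before luminescence read; 0% = DMSO alone and 100% = MG132 at 30 µM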
Target sequence (P30291 whole entry K328M): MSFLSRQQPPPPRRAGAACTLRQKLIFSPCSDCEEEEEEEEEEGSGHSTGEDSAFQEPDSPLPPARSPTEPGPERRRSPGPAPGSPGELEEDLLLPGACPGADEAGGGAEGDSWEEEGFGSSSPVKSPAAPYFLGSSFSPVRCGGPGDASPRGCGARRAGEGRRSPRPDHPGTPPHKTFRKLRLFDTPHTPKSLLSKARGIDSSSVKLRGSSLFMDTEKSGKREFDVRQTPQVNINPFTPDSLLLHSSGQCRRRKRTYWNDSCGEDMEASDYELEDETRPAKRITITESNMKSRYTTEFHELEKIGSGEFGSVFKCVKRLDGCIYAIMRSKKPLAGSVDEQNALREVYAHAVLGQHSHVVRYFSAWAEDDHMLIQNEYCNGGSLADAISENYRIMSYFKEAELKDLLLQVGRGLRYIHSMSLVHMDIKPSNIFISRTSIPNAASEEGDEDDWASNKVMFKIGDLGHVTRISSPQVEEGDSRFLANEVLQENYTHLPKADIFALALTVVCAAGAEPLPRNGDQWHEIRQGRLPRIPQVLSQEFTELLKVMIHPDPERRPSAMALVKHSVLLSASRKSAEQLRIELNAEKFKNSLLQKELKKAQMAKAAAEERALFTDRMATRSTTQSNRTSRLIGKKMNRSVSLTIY
Mdm2 ligase inh: MDM2-luciferase reporter signal enhancers, primary screen, MDM2 E3 ligase inhibitor project, cell-based, luminescence, 1536-well; actives 0.11% (n = 210,000); cell-based MDM2 ubiquitination luciferase reporter, 2 h; 0 = plate control, 100 = twice control, blank-subtracted; AID 1230, 2008; signal enhancement, % at 5 µM;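 active means signal enhancement of 30% or more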;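 further: luminescence tracks abundance of the self-degrading MDM2-luciferase fusion protein; higher signal means inhibition of MDM2 E3 ligase activity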
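Material: stable MDM2–luciferase fusion reporter cells / Quantity: 2000 cells/well / Dosing: single 5 µM compound dose, 0.2% final DMSO / Buffer or medium: DMEM / Schedule: 4 h cell settling then 2 h compound exposure, 37 °C / Detection: luminescence with SteadyLite reagent, 15 min at room temperature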
Hsp70 activator: Hsp70 transcriptional activators, primary screen, cell-based, HeLa, Hsp70 promoter luciferase, luminescence, 10 µM; AID 1203, 2008; activation, % at 10 µM; actives 0.04% (n = 200,000); HeLa Hsp70 promoter luciferase reporter; scaled: vehicle 0, proteasome-inhibitor control 100%;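 active means activation above the mean across all tested compounds plus 3 SD, cutoff set per campaign, cut at about 5.5% in these data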;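 further: 100% = MG132 at 30 µM as the positive control and 0% = DMSO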
Pf gamet viab: late stage P. falciparum gametocyte viability inhibitors, primary screen, ATP luminescence, HTS. actives 0.065% (n = 150,000). inhibition, % at 10.9 µM. P. falciparum stage V gametocytes, 24 h;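 active means inhibition above the mean plus 3 SD of compounds within the control limits, set per campaign, cut at about 38% in these data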;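 further: 0% = DMSO wells and 100% = medium only without gametocytes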
Wee1 degr conf: Wee1 degradation inhibitors, confirmation, cell-based, HeLa, Wee1K328M-luciferase, luminescence, triplicate; shares compounds with Wee1 stabilizer; HeLa Luc-Wee1K328M degradation; vehicle 0%, proteasome-blocked wells 100%; activation, % at 5 µM; actives 4% (n = 1,100); AID 1410, 2008; in the data active means activation above about 8.9%
Active calls of the source: *; . = no result shown. An excerpt weighted towards active compounds, which were near 1.3% of everything screened.

SMILES	Wee1 stabilizer	Mdm2 ligase inh	Hsp70 activator	Pf gamet viab	Wee1 degr conf
S=C(Nc1cccc(Cl)c1)N1CCN(Cc2ccccc2)CC1	11*	-3	0	10	4
C=CCn1c(SCC(=O)c2ccc(CNC(C)=O)o2)nc2scc(C3CC3)c2c1=O	-1	-12	0	4	.
CC(=O)NC1=NN(C(C)=O)C(c2ccc(C(C)C)cc2)S1 (centres undefined)	24*	11	0	9	1
O=C(Nc1ccc(OC(F)(F)F)cc1)Nc1cccc([N+](=O)[O-])c1	17*	-61	0	16	2
c1ccc2[nH]c(NC3=NCCC3)nc2c1	0	-16	0	.	.
CCOC(=O)CSc1nc2cc(C(F)(F)F)cnc2n1C	11*	-14	.	8	2
COc1ccc(O)c(C(=O)CC(=O)c2ccc(F)cc2)c1	-5	-54	0	.	.
CC[C@@]12C(=O)N(c3ccc(C)cc3)C(=O)N1[C@H](c1ccc(Br)cc1)[C@@H]1C(=O)N(C(C)(C)C)C(=O)[C@@H]12	.	.	.	13	.
Cc1ccc(CN(CC2CCCO2)C(=O)CN2C(=O)C(C(C)C)Oc3ccccc32)o1 (centres undefined)	-3	-14	0	-10	.
COc1ccccc1CNC(=O)C1(NC(=O)Nc2ccc(C)cc2)CCCCC1	11*	-2	0	.	1
Cc1cc(C)nc(NC(=S)NC(=O)c2ccccc2F)n1	.	.	.	2	.
Cc1ccc(NC(=S)N2CCCC(O)C2)cc1 (centres undefined)	14*	-11	0	.	2
O=S(=O)(c1ccc(N2CCC(c3ccc(Cl)cc3)=N2)cc1)N(CCO)CCO	11*	-13	0	-7	0
Cc1ccc(NC(=S)NNC(=O)Nc2ccccc2)cc1	14*	-21	0	.	4
CCCNC(=S)N1CCC(NC(=O)Nc2ccc(C)cc2)CC1	-3	2	0	.	.
Cc1nn(C)c(C(=O)Sc2cccc(Cl)c2)c1[N+](=O)[O-]	-2	-9	.	18	.
O=C(NC1CCN(Cc2nnnn2CCc2ccccc2)CC1)c1ccccc1F	12*	.	0	11	-1
Cc1cc([N+](=O)[O-])nn1CC(=O)NCc1ccc(Cl)cc1	.	.	.	-2	.
Cc1ccc(C(C)C)cc1NC(=O)Nc1ccc([N+](=O)[O-])cc1	2	.	.	.	.
Oc1c(CN2CCOCC2)ccc2ccccc12	11*	12	0	-4	0
CC(=O)Nc1ccccc1OC(C)C(=O)N1CC(C)CC(C)C1 (centres undefined)	-1	-10	.	-13	.
O=C(NCc1ccc(F)cc1)c1ccccc1OCc1ccccc1	20*	-3	0	6	1
CC(=O)CCCC(NS(=O)(=O)CCC(Cl)(Cl)Cl)c1ccccc1 (centres undefined)	.	.	.	-15	.
Cn1c(N)c(C(=O)COC(=O)c2ncc(Cl)c(Cl)c2Cl)c(=O)n(C)c1=O	0	0	0	2	.
CC(C(=O)Nc1ccccc1C(=O)O)n1c(C(F)(F)F)nc2ccccc21 (centres undefined)	1	0	0	-31	.
SMILES	Wee1 stabilizer	Mdm2 ligase inh	Hsp70 activator	Pf gamet viab	Wee1 degr conf
CCOC(=O)C1=C(O)C(=O)N(Cc2ccccc2)CC1	5	-16	0	16	.
CCCOc1ccc(C(C)=O)cc1CN1CCOCC1	12*	2	0	-4	-1
COc1cc(NC(C)=O)ccc1-c1cc2ccccc2oc1=O	15*	13	0	16	0
O=C(CN1N=C(c2ccc(Cl)cc2)CCC1=O)NCc1cccs1	12*	11	0	.	-2
CCOC(=O)c1cc(C(=O)OCC)c(=O)[nH]c1N1CCCCC1	1	5	0	-5	.
Cc1cc(NC(=O)CSc2nnc(-c3ccccc3)n2C)no1	4	-5	0	8	.
CC(C)CN1CCC(=O)N([C@H](CO)Cc2ccccc2)CC1	.	.	.	28	.
O=C(COc1ncnc2ccccc12)c1ccc2c(c1)OCCO2	3	-25	0	.	.
COc1ccccc1-c1nnc(-c2ccc(N3CCOCC3)cc2)o1	15*	-7	0	2	-1
COc1cc(C2Nc3cc(Cl)c(S(N)(=O)=O)cc3S(=O)(=O)N2)cc(OC)c1OC (centres undefined)	12*	-7	0	.	-1
O=[N+]([O-])c1ccc2c(c1)N([O-])C1(CCCCC1)[N+]2=O	0	-10	.	-14	.
Cc1ccc2oc(-c3cccc(NC(=O)c4ccc(Br)o4)c3C)nc2c1	-2	-7	0	.	.
COc1cccc2cc(C(C)N(CCCN3CCOCC3)C(=S)Nc3ccc(C)c(C)c3)oc12 (centres undefined)	33*	-13	0	-9	0
CCc1cc2cc(C)c(C)cc2nc1SCC(=O)Nc1cc(C)on1	2	6	0	-7	.
Cc1cc(N2CCN(c3ccccc3)CC2)n2ncnc2n1	-1	5	0	.	.
CC(C)c1ccc2[nH]c(O)c(N=NC(=O)c3cccc(S(=O)(=O)Nc4ccccc4Cl)c3)c2c1	20*	-14	0	3	0
Cc1ccsc1/C=C1\CCc2ccccc2C1=O	16*	-11	0	.	0
S=C(NCCCN1CCOCC1)Nc1cccc(Cl)c1	0	5	0	-5	.
Cc1nnc(SCC(=O)Nc2cc(-c3cc(C)c(C)cc3C)nn2-c2ccccc2)s1	-1	-19	0	.	.
CCOC(=O)c1sc(NC(=O)CNC(=O)Cn2cnc3sc(C)c(C)c3c2=O)nc1C	11*	-1	0	0	-2
COc1ccc(N(CC(=O)Nc2ccc(S(=O)(=O)N3CCCCC3)cc2)S(C)(=O)=O)cc1OC	24*	-15	0	18	0
COc1ccc(Nc2nc(S(=O)(=O)c3ccc(C)cc3)c(Cl)s2)cc1	11*	-12	0	-15	2
CCCCn1c(SCC(=O)NNC(=O)c2ccco2)nnc1-c1ccco1	-1	-11	0	.	.
O=C(CCC(=O)Nc1nnc(C2CCCCC2)s1)NCC1CCCO1 (centres undefined)	16*	-1	0	14	2
COc1ccc(C(=O)N2CCCC(CCC(=O)NCc3ccc(F)c(F)c3)C2)o1 (centres undefined)	-3	-5	0	3	.
CN(C)S(=O)(=O)c1cccc(NC(=S)NN=C(Cc2ccccc2)Cc2ccccc2)c1	3	-5	0	-13	.
c1ccc(-c2csc(NC3=NCCCCC3)n2)cc1	-1	-13	0	-9	.
C(=C\c1ccco1)/c1nc2ccccc2[nH]1	14*	-29	0	19	3
O=S(=O)(C/C(=C/CO)S(=O)(=O)c1ccccc1)c1ccccc1	13*	16	15*	-3	8.8*
CC(=O)c1ccc(OCC(O)CN2CCCC(C)C2)cc1 (centres undefined)	-1	-4	0	.	.
